Measured values: ChEMBL document CHEMBL3232843, “Novel pyrrolidine diketopiperazines selectively inhibit melanoma cells via induction of late-onset apoptosis” (J Med Chem, 2014)
Calls of active or inactive are those of the source. No cut-off for these calls is given here.

Tests used:
M14 [1] = experiment: Induction of apoptosis human M14 cells assessed as caspase activity at 100 uM after 72 hrs using DEVD peptide as substrate by ApoTox-Glo triplex assay; format: functional, cell-based
How it was run: (§1)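 M14 cells, 1250 per well, in serum-free DMEM, settled 4 h, then given 1:3 serial dilutions. Ionomycin, terfenadine and panobinostat were the controls. Incubated 4, 24, 48 or 72 h at 37 °C. A reagent containing 400 µM GF-AFC (live-cell protease, ex 400/em 505 nm) and 400 µM bis-AAF-R110 (dead-cell protease, ex 485/em 520 nm) was applied for 30 min at 37 °C. Caspase-Glo 3/7 (DEVD) luminescence was then read after 30 min at room temperature.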

M14 [2] = experiment: Induction of apoptosis human M14 cells assessed as caspase activity at 100 uM after 4 hrs using DEVD peptide as substrate by ApoTox-Glo triplex assay; format: functional, cell-based; how it was run: as §1
SK-MEL-28 [3] = experiment: Cytotoxicity against human SK-MEL-28 cells expressing B-raf V600E mutant after 48 hrs by hexosaminidase assay; format: functional, cell-based
How it was run: (§2)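 SK-MEL-28 or B16/F10 cells plated in 96-well plates, grown overnight, then treated with 0–50 µM compound for 48 h. Cells washed with PBS, given hexosaminidase substrate for 30 min at 37 °C, then developer. Absorbance read at 405 nm. Percent viability = treated/control absorbance × 100.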

M14 [4] = experiment: Cytotoxicity against human M14 cells assessed as cell viability at 100 uM after 4 hrs using GF-AFC as substrate by ApoTox-Glo triplex assay; format: functional, cell-based; how it was run: as §1
M14 [5] = experiment: Cytotoxicity against human M14 cells assessed as cell viability after 48 hrs using GF-AFC as substrate by ApoTox-Glo triplex assay; format: functional, cell-based; how it was run: as §1
M14 [6] = experiment: Cytotoxicity against human M14 cells assessed as cell viability at 100 uM after 4 hrs by CellTiter-Glo luminescence assay; format: functional, cell-based
How it was run: (§3)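 M14 cells, 1250 per well, in serum-free DMEM. Compounds given in 10-point 1:3 dilution series starting at 100 µM; controls were gefitinib, doxorubicin and ionomycin. Incubated at 37 °C, 5% CO2. CellTiter-Glo luminescence read at 4, 24, 48 and 72 h. Viability normalized to media-only wells and 1% DMSO-treated wells.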

[7] = Cytotoxicity against mouse B16F10 cells expressing p53 mutant at 10 uM after 48 hrs by hexosaminidase assay; format: functional; conditions: B16-F10, 48 h; how it was run: as §2
B16-F10 = experiment: (§4) Cytotoxicity against mouse B16F10 cells expressing p53 mutant after 48 hrs by hexosaminidase assay; format: functional, cell-based; how it was run: as §2
[8] = as §4; format: functional, cell-based; conditions: B16-F10, 48 h; how it was run: as §2
M14 [9] = experiment: Induction of apoptosis human M14 cells assessed as caspase activity at 100 uM after 48 hrs using DEVD peptide as substrate by ApoTox-Glo triplex assay relative to control; format: functional
How it was run: (§5)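 M14 #5 cells, 1250 per well in serum-free DMEM, pre-incubated 4 h at 37 °C, 5% CO2. Compounds added as 1:3 serial dilutions; incubated 4, 24, 48 and 72 h. Per time point, a reagent containing 400 µM GF-AFC (live-cell protease) and 400 µM bis-AAF-R110 (dead-cell protease) was added for 30 min at 37 °C, then fluorescence was read. Caspase-Glo 3/7 was added next, 30 min at room temperature, then luminescence.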

M14 [10] = experiment: Cytotoxicity against human M14 cells assessed as cell viability at 100 uM after 24 hrs by CellTiter-Glo luminescence assay; format: functional, cell-based; how it was run: as §3
M14 [11] = experiment: Cytotoxicity against human M14 cells assessed as cell viability after 48 hrs using bis-AAF-R110 as substrate by ApoTox-Glo triplex assay; format: functional, cell-based; how it was run: as §1
[12] = Cytotoxicity against CHOK1 cells after 72 hrs by CellTiter-Glo luminescence assay; format: cell-based; conditions: Cricetulus griseus, CHO-K1, 72 h
How it was run: (§6)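 1250 cells per well in serum-free medium (F12 for CHO-K1 and A549, DMEM for M14). Compounds given as 10-point 1:3 serial dilutions from a 300 µM stock, plus a gefitinib control. Incubated 72 h at 37 °C, 5% CO2. CellTiter-Glo added for 15 min at room temperature, then luminescence read. Viability normalized to media-only wells (0%) and 1% DMSO wells (100%). Run in triplicate.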

M14 [13] = experiment: Cytotoxicity against human M14 cells assessed as cell viability at 100 uM after 4 hrs using bis-AAF-R110 as substrate by ApoTox-Glo triplex assay; format: functional, cell-based; how it was run: as §1
[14] = target: Histone deacetylase 1 (Homo sapiens) (UniProt Q13547); experiment: Inhibition of HDAC1 (unknown origin) up to 100 uM
M14 [15] = experiment: Induction of apoptosis human M14 cells assessed as caspase activity at 100 uM after 24 hrs using DEVD peptide as substrate by ApoTox-Glo triplex assay relative to control; format: functional; how it was run: as §5
SK-MEL-28 [16] = experiment: Cytotoxicity against human SK-MEL-28 cells expressing B-raf V600E mutant at 10 uM after 48 hrs by hexosaminidase assay; format: functional; conditions: SK-MEL-28, 48 h; how it was run: as §2
A549 [17] = experiment: Cytotoxicity against human A549 cells after 72 hrs by CellTiter-Glo luminescence assay; format: functional, cell-based; conditions: A549, 72 h; how it was run: as §6
M14 [18] = experiment: Cytotoxicity against human M14 cells after 72 hrs by CellTiter-Glo luminescence assay; format: functional, cell-based; conditions: for IC50: M14, 72 h; how it was run: as §6
M14 [19] = experiment: Cytotoxicity against human M14 cells assessed as cell viability at 100 uM after 48 hrs by CellTiter-Glo luminescence assay; format: functional, cell-based; how it was run: as §3
[20] = target: Histone deacetylase 2 (Homo sapiens) (UniProt Q92769); experiment: Inhibition of HDAC2 (unknown origin) up to 100 uM
[21] = target: T1, Protein deacetylase HDAC6 (Homo sapiens) (UniProt Q9UBN7); experiment: Inhibition of HDAC6 (unknown origin) up to 100 uM
T1 sequence (whole entry): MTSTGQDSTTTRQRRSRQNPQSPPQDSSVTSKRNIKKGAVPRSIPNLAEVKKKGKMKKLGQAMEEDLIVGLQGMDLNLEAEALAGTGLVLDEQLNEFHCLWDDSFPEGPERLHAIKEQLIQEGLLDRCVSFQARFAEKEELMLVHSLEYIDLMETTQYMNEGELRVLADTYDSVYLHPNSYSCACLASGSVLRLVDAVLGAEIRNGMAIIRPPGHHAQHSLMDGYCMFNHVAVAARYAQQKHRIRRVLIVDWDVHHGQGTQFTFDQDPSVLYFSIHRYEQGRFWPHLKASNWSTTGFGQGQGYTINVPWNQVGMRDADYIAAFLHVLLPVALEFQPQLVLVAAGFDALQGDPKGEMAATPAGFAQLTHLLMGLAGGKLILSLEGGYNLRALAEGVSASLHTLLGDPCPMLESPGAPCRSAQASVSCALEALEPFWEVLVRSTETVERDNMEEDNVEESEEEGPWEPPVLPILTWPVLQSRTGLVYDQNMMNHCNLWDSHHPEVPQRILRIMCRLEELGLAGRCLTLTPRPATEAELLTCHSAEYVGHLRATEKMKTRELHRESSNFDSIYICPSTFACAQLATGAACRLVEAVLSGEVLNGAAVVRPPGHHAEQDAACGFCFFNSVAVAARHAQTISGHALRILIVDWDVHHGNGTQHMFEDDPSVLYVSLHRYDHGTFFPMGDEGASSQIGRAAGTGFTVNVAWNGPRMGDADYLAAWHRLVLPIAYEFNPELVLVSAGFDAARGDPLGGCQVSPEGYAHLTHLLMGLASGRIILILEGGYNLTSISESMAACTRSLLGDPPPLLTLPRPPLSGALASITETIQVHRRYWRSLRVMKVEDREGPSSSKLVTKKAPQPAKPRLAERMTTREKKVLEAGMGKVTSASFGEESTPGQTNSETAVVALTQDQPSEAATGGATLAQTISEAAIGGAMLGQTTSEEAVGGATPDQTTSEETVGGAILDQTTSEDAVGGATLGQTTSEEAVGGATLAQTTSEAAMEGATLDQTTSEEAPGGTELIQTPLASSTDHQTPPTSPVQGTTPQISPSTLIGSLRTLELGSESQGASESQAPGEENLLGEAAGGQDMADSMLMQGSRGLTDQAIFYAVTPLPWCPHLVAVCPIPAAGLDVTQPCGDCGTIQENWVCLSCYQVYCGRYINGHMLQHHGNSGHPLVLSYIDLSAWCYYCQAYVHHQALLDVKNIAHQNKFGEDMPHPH

A549 [22] = experiment: Selectivity ratio of IC50 for human M14 cells over IC50 for human A549 cells; format: functional
How it was run: (§7)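 Ratio of 72 h CellTiter-Glo IC50 values between the stated cell lines. Each IC50 comes from a 10-point 1:3 dose–response series and is the mean of three experiments ± standard deviation.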

CHO-K1 = experiment: Selectivity ratio of IC50 for human M14 cells over IC50 for CHOK1 cells; format: functional; how it was run: as §7

Histone deacetylase 1 (Homo sapiens), sequence (Q13547 whole entry): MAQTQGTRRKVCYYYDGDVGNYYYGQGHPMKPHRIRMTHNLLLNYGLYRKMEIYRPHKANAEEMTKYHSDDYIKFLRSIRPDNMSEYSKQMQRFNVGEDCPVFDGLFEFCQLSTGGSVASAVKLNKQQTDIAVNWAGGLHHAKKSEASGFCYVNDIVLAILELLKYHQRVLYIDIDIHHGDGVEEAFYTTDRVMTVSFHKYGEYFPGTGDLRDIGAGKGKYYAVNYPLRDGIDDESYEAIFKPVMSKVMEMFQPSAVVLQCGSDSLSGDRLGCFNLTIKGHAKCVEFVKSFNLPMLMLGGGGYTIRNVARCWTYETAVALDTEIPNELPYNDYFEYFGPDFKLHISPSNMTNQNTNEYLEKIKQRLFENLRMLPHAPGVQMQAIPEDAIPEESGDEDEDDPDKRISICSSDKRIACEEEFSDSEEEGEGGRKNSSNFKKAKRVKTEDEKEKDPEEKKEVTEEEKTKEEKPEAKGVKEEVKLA
Histone deacetylase 2 (Homo sapiens), sequence (Q92769 whole entry): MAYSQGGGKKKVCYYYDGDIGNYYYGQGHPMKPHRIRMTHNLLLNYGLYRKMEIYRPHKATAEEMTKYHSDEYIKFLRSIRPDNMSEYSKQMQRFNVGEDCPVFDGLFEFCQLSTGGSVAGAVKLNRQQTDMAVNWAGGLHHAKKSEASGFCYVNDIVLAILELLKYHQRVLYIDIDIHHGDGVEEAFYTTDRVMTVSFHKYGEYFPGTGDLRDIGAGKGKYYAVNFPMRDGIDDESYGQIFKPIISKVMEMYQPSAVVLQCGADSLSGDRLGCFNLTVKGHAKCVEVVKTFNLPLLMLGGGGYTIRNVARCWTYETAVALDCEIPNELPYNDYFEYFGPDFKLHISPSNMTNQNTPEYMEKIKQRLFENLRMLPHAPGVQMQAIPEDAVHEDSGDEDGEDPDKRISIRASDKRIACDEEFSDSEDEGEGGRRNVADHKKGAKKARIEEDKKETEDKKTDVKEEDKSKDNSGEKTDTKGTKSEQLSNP

Compound: O=C1NC[C@H](Cc2ccccc2)N(C[C@@H]2CCCN2C[C@@H](CC2CCCCC2)N2C[C@H](Cc3ccc(O)cc3)N(CCc3ccccc3)C(=O)C2=O)C1=O
- Activity (M14 [1]): inactive
- Activity (M14 [2]): inactive
- inhibition (SK-MEL-28 [3]): Dose-dependent effect
- IC50 (SK-MEL-28 [3]; SK-MEL-28, 48 h): 0.56 µM
- Activity (M14 [4]): inactive
- Activity (M14 [5]): Dose-dependent effect
- Activity (M14 [6]): inactive
- inhibition at 10 µM [7]: 100%
- inhibition (B16-F10): Dose-dependent effect
- IC50 [8]: 2.7 µM
- Activity (M14 [9]): 400%
- Activity (M14 [10]): Active
- Activity (M14 [11]): Dose-dependent effect
- IC50 [12]: > 100 µM
- Activity (M14 [13]): inactive
- inhibition [14]: inactive
- Activity (M14 [15]): 550%
- inhibition at 10 µM (SK-MEL-28 [16]): 100%
- IC50 (A549 [17]): > 100 µM
- inhibition (M14 [18]): Dose-dependent effect
- IC50 (M14 [18]): 3.6 µM
- Activity (M14 [19]): Active
- inhibition [20]: inactive
- inhibition [21]: inactive

Compound: CCC[C@H]1CNC(=O)C(=O)N1C[C@@H]1CCCN1C[C@@H](CC1CCCCC1)N1C[C@H](Cc2ccc(O)cc2)N(CCc2ccccc2)C(=O)C1=O
- Ratio IC50 (A549 [22]): 5
- Ratio IC50 (CHO-K1): >10
- IC50 [12]: > 100 µM
- IC50 (A549 [17]): 52 µM
- IC50 (M14 [18]): 8.8 µM
